Screening data: PubChem, several laboratories
Hits are enriched below; roughly 2.9% of the tested compounds scored in any of these assays.
Runt-CBFb FRET: inhibitors of RUNX1 Runt–CBFb binding, primary screen, biochemical, FRET, Cerulean-Runt, Venus-CBFb, uHTS. inhibition, % at 20 µM. AID 1496, 2009. Runt-related transcription factor 1 (Homo sapiens) + Core-binding factor subunit beta …. 220,000 compounds, 0.46% hits. Cerulean-Runt/Venus-CBFb FRET ratio 530/480, 1 h;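 active means inhibition over about 50% at 20 µM in the single-dose screen, limit read from the data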;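 further: 0% = DMSO wells and 100% = excess unlabeled CBFb competitor control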
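test system = Cerulean-Runt domain fusion protein, energy donor | probe or stimulus = Venus-CBFb binding partner, 100 nM | incubation = two 1 h room-temperature incubations shielded from light | detection = fluorescence energy transfer, 422 nm excitation, 530/480 nm emission | measure = loss of energy transfer signal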
RBBP9 inh: human RBBP9 inhibitors, primary screen, biochemical, fluorescence polarization, FP-Rh probe, HTS; inhibition, % at 7.94 µM; recombinant RBBP9; Serine hydrolase RBBP9 (Homo sapiens), O75884; 220,000 compounds, 0.2% hits;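 active means inhibition above the campaign mean of all tested compounds plus 3 SD, cut at about 14% in these data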;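 further: plate controls were DMSO wells with RBBP9 for no effect and wells lacking RBBP9 protein for full effect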
Target sequence (O75884 whole entry, looked up): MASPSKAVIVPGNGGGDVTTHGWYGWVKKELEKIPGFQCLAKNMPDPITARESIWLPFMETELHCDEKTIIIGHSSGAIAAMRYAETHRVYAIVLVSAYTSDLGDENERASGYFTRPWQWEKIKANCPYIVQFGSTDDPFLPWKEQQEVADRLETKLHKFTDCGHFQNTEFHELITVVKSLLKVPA
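Test system: recombinant human RBBP9. Quantity: 2.5 µM RBBP9 dispensing solution, before mixing. Detection: FP readout at 525/598 nm. Reagent: Serine-hydrolase probe FP-Rh, 375 nM pre-mixing. Measure: % inhibition. Control set: DMSO-treated enzyme wells and wells lacking RBBP9. Buffer or medium: Tris-NaCl-Pluronic buffer, pH 8.0. Times: preincubation 30 min plus labeling 45 min at 25 °C.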
Runt-SMMHC FRET: inhibitors of RUNX1 Runt–CBFb-SMMHC binding, primary screen, biochemical, FRET, Cerulean-Runt, Venus-CBFb-SMMHC, uHTS; inhibition, % at 20 µM; Cerulean-Runt/Venus-CBFb-SMMHC FRET ratio 530/480, 1 h; 220,000 compounds, 0.74% hits; AID 1434, 2008;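 active means mean inhibition across duplicate retests at 20 µM reaching about 50%, limit read from the data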;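 further: 0% = DMSO wells and 100% = wells with excess untagged CBFb-SMMHC; inhibitors lower the FRET ratio by blocking Runt binding to CBFb-SMMHC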
M18AAP inhibitor: PfM18AAP inhibitors, malaria aminopeptidase, primary screen, biochemical, QFRET, recombinant enzyme. M18 aspartyl aminopeptidase (Plasmodium falciparum 3D7). H-Glu-NHMec fluorogenic cleavage. inhibition, % at 7.35 µM. 290,000 compounds, 1.2% hits;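 active means inhibition above the campaign mean inhibition over all tested compounds plus 3 SD, cut at about 28% in these data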;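 further: 0% = plate median of test compound wells and 100% = 2 mM ZnCl2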
Hck Nef HTS: inhibitors of Nef-activated human Hck kinase, primary screen, biochemical, Z-Lyte FRET, 384-well, Hck-YEEI; inhibition, % at 20 µM; AID 463187, 2010; Recombinant Hck-YEEI plus Nef, Z-Lyte FRET kinase assay; 220,000 compounds, 0.68% hits; Tyrosine-protein kinase HCK (Homo sapiens), P08631;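 active means Hck-Nef kinase inhibition above about 50%, limit read from the data; inactive means inhibition below that limit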;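 further: 0% = DMSO with Hck plus Nef and 100% = Hck alone without Nef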
Target sequence (P08631 whole entry, looked up): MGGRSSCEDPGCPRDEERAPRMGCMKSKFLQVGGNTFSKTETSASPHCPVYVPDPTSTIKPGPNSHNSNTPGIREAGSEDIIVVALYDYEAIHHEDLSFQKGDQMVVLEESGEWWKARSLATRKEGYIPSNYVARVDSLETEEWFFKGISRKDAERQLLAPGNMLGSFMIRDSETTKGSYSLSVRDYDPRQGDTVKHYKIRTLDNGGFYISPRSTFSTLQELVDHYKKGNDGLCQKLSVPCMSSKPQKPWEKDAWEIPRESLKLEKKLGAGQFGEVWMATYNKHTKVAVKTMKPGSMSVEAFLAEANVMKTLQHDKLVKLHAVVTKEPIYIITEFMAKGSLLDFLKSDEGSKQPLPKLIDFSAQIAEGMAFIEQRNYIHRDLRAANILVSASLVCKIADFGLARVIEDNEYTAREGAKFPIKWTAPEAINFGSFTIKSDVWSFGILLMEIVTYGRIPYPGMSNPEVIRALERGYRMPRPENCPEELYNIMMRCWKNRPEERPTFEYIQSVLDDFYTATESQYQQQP
RanGTP-Imp inh: inhibitors of RanGTP-importin-beta interaction, primary screen, biochemical, FRET, CFP-Ran, YFP-importin-beta, homogeneous; 300,000 compounds, 1.1% hits; inhibition, % (concentration not given with the values); AID 2216, 2009; cell-free CFP-Ran/YFP-importin-beta FRET ratio; Ran GTPase (GTP-bound) - importin-beta complex;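 active means more than half of the replicate wells show a fall in the fluorescence ratio signal beyond about 16%, limit read from the data, passing the limit was not always enough; inconclusive means exactly half of the replicate wells pass the set limit; inactive means fewer than half of replicates pass the limit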;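 further: 0% = DMSO wells and 100% = Ran loaded with GDP instead of GTP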
The depositor's hits bear a star.

What do the screens show for `CC1CCCCC1NC(=O)c1cccc(N2C(=O)C3C4C=CC(C4)C3C2=O)c1` (stereo unspecified)?
M18AAP inhibitor: -2; RanGTP-Imp inh: -3

What do the screens show for `CN(C)C=Nc1nonc1-c1ncn[nH]1`?
Runt-CBFb FRET: 0; RBBP9 inh: -2; Runt-SMMHC FRET: -2; M18AAP inhibitor: 30*; Hck Nef HTS: 5; RanGTP-Imp inh: -2

Results for O=c1c(/C=N/OCc2ccc(Cl)cc2Cl)c[nH]n1-c1cccc(Cl)n1 ?
Runt-CBFb FRET: -1; RBBP9 inh: -3; Runt-SMMHC FRET: -7; M18AAP inhibitor: 3; Hck Nef HTS: 3; RanGTP-Imp inh: 2

Results for COc1ccc(O)c(C(=O)c2coc(=N)c(C(=O)Nc3ccc(SC(F)F)cc3)c2)c1 ?
Runt-CBFb FRET: -6; RBBP9 inh: -10; Runt-SMMHC FRET: -18; M18AAP inhibitor: 3; Hck Nef HTS: 5; RanGTP-Imp inh: 5

What do the screens show for `O=C(Nc1ccccc1Br)c1ccc(N2CCCC2=O)cc1`?
RanGTP-Imp inh: -1

What do the screens show for `Cc1ccccc1Cn1nc(C)c(NC(=O)C2c3ccccc3Oc3ccccc32)c1C`?
Runt-CBFb FRET: -3; RBBP9 inh: -4; Runt-SMMHC FRET: -4; M18AAP inhibitor: -3; Hck Nef HTS: 2; RanGTP-Imp inh: 2

How did CCCCOC(=O)/C=C/c1ccc(OC(=O)OC)c(OC(=O)OC)c1 do in these assays?
Runt-CBFb FRET: -6; RBBP9 inh: -6; Runt-SMMHC FRET: 3; M18AAP inhibitor: -6; Hck Nef HTS: -1; RanGTP-Imp inh: -4

Results for Cc1ccc(S(=O)(=O)N(CC(=O)N2CCOCC2)CC(=O)N2CCOCC2)cc1 ?
Runt-CBFb FRET: 0; RBBP9 inh: 0; Runt-SMMHC FRET: 4; M18AAP inhibitor: -8; Hck Nef HTS: 5; RanGTP-Imp inh: 32*

Results for CCCn1c(SC(C)C(=O)N2CCOCC2)nc2ccc(Br)cc2c1=O (stereo unspecified) ?
RanGTP-Imp inh: 6

How did Fc1ccc(-c2cc3nc(-c4ccccc4)cc(N4CCN(CCN5CCOCC5)CC4)n3n2)cc1 do in these assays?
Runt-CBFb FRET: 4; RBBP9 inh: -7; Runt-SMMHC FRET: 11; M18AAP inhibitor: -5; Hck Nef HTS: 5; RanGTP-Imp inh: 22*

How did O=C(NCCC1=CCCCC1)c1ccc2c(c1)N(Cc1ccccc1)C(=O)CS2 do in these assays?
Runt-CBFb FRET: -3; RBBP9 inh: -6; Runt-SMMHC FRET: -8; M18AAP inhibitor: -6; Hck Nef HTS: 1; RanGTP-Imp inh: 4

Results for N#Cc1cc2c(=O)n3ccccc3nc2n(Cc2cccnc2)c1=N ?
RBBP9 inh: -7; M18AAP inhibitor: -11; Hck Nef HTS: 2

Results for Cc1ccccc1-c1nc(CS(=O)(=O)CC(=O)NC2CC2)c(C)o1 ?
M18AAP inhibitor: -5; RanGTP-Imp inh: -2

Results for CCN1CCN(Cc2ccc(NC(=O)c3cc(NC(=O)c4ccno4)cc(OC)c3)cc2C(F)(F)F)CC1 ?
Runt-CBFb FRET: 0; Runt-SMMHC FRET: -1; Hck Nef HTS: 25; RanGTP-Imp inh: 4

How did O=C(O)COc1ccccc1/C=C1\SC(=S)N(/N=C/c2ccccc2O)C1=O do in these assays?
Runt-CBFb FRET: 1; RBBP9 inh: -5; Runt-SMMHC FRET: -2; M18AAP inhibitor: 33*; Hck Nef HTS: 15; RanGTP-Imp inh: 5

How did CCCC(C)c1nnc(NC(=O)CCS(=O)(=O)Cc2ccccc2)s1 (stereo unspecified) do in these assays?
M18AAP inhibitor: 29*; RanGTP-Imp inh: -6

What do the screens show for `O=C(Nc1ccc(Nc2ccncc2)cc1)c1ccc(Nc2ccnc3ccc([N+](=O)[O-])cc23)cc1`?
Runt-CBFb FRET: 14; RBBP9 inh: 7; Runt-SMMHC FRET: 57*; M18AAP inhibitor: -6; Hck Nef HTS: -163; RanGTP-Imp inh: 6

What do the screens show for `O=C(NCc1ccccc1)C(c1c(F)cccc1Cl)N(C(=O)c1csnn1)C1CC1` (stereo unspecified)?
M18AAP inhibitor: 0; RanGTP-Imp inh: 3

What do the screens show for `O=C(Cn1cnc2scc(-c3cccc([N+](=O)[O-])c3)c2c1=O)NCc1ccco1`?
Runt-CBFb FRET: 2; RBBP9 inh: -9; Runt-SMMHC FRET: -4; M18AAP inhibitor: -7; Hck Nef HTS: 54*; RanGTP-Imp inh: -1

How did CCOC(=O)C1CCN(C(=O)c2cc(C)n(C(C)(C)C)n2)CC1 do in these assays?
Runt-CBFb FRET: 2; RBBP9 inh: -8; Runt-SMMHC FRET: -6; M18AAP inhibitor: -4; Hck Nef HTS: 13; RanGTP-Imp inh: -5

Results for O=c1c2ccccc2oc2cc(NCCCn3ccnc3)ccc12 ?
M18AAP inhibitor: -5; RanGTP-Imp inh: 58*

What do the screens show for `COc1cccc2c(=O)c3cccc(N)c3[nH]c12`?
Runt-CBFb FRET: -59; RBBP9 inh: 2; M18AAP inhibitor: 18; Hck Nef HTS: 35; RanGTP-Imp inh: 127*

How did COc1ccc(NC(=O)c2ccc(Cl)c(S(=O)(=O)NCC3CCCO3)c2)c(OC)c1 (stereo unspecified) do in these assays?
M18AAP inhibitor: 1; RanGTP-Imp inh: -3

Results for C/C(CC(=O)Nc1ccc(F)cc1)=N\NC(=O)c1ccccn1 ?
Runt-CBFb FRET: 1; RBBP9 inh: -7; Runt-SMMHC FRET: 1; M18AAP inhibitor: 4; Hck Nef HTS: 32; RanGTP-Imp inh: 179*

What do the screens show for `COc1cccc(-c2c3c([nH]c(=O)c2C#N)CCc2cc(OC)ccc2-3)c1`?
Runt-CBFb FRET: 89*; RBBP9 inh: -7; Runt-SMMHC FRET: 80*; M18AAP inhibitor: -13; Hck Nef HTS: 1; RanGTP-Imp inh: 94*

How did CC(C)(C)c1ccc(C(=O)NC(=S)Nn2cnnc2)cc1 do in these assays?
Runt-CBFb FRET: 11; RBBP9 inh: -8; Runt-SMMHC FRET: 4; M18AAP inhibitor: 55*; Hck Nef HTS: -4; RanGTP-Imp inh: -2

How did Cn1ccnc1SCC(=O)Nc1cc(F)ccc1F do in these assays?
M18AAP inhibitor: 5; RanGTP-Imp inh: -3
